Data: ChEMBL document CHEMBL5230144, “Synthesis and Biological Evaluation of Celastrol Derivatives with Improved Cytotoxic Selectivity and Antitumor Activities” (J Nat Prod, 2021)
Calls of active or inactive are those of the source. The calls are words filed in the database; no cut-off is given here.

Legend:
[1] = target: T1, Heat shock protein HSP 90-beta/Hsp90 co-chaperone Cdc37 (Homo sapiens, UniProt P08238+Q16543); assay: Disruption of His-tagged full length HSP90 (unknown origin)/GST-tagged Cdc37 (unknown origin) measured after 1 hr by HTRF method; type: protein-complex assay
T1 sequence (P08238 whole entry): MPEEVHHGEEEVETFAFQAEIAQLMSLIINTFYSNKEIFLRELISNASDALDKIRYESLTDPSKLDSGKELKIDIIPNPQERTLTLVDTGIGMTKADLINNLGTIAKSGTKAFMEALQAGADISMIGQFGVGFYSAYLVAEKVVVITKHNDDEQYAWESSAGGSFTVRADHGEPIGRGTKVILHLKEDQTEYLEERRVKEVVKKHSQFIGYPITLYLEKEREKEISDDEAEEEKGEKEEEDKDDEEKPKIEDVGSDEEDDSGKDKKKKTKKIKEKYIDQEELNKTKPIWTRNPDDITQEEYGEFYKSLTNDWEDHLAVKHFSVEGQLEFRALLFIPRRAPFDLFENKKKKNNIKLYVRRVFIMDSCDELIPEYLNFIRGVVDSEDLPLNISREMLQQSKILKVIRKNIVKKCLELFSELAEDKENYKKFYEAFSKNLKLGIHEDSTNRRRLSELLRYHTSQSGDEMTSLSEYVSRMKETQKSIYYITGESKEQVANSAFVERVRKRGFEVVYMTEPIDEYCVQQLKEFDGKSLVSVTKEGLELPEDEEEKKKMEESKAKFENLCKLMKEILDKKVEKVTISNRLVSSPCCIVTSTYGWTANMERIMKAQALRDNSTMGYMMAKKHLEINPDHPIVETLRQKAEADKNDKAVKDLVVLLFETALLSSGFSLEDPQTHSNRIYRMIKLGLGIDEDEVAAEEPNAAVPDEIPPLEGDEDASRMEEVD
T1 sequence (Q16543 whole entry): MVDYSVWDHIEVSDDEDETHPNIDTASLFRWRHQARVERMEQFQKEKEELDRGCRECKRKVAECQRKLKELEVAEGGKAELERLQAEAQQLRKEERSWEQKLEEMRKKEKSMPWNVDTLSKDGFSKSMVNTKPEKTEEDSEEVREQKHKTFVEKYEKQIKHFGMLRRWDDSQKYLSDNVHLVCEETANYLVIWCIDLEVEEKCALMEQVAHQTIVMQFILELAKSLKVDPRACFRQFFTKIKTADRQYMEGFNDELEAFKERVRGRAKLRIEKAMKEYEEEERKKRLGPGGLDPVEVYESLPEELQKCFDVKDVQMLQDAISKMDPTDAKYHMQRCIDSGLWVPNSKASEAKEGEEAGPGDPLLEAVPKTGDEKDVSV
In short: (§1)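 HTRF in PBS with […], pH 7.3: His-tagged full-length Hsp90 and GST-tagged Cdc37 (each 250 nM final) with compound, 37 °C for 1 h. Anti-GST-Cryptate and anti-6His-XL665 then added for 0.5 h at 37 °C. Time-resolved fluorescence read at ex 320 nm, em 665/620 nm; ratio (665/620) × 10 000.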

KB = assay: cells; settings: Homo sapiens, 48 h
[2] = target: T1, Heat shock protein HSP 90-beta/Hsp90 co-chaperone Cdc37; assay: Disruption of His-tagged full length HSP90 (unknown origin)/GST-tagged Cdc37 (unknown origin) at 50 uM measured after 1 hr by HTRF method; type: protein-complex assay; in short: as §1
MCF7 = assay: cells; settings: Homo sapiens, MCF7, 48 h
MDA-MB-231 = assay: cells; settings: Homo sapiens, MDA-MB-231, 48 h
A549 = assay: cells; settings: Homo sapiens, A549, 48 h
[3] = Toxicity in nude mouse xenografted with human MDA-MB-231 cells assessed as damage to kidney at 10 mg/kg, po measured after 26 days by Hand E staining method; type: organism-based; settings: in vivo, 624 h, time 26 day
In short: (§2)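 Female athymic nude mice (5–6 weeks) bore MDA-MB-231 xenografts and were randomized (n = 6) once tumors averaged about 100 mm³. They were dosed orally at 10 mg/kg, alongside vehicle and carboplatin (10 mg/kg) groups. On the last day of administration, heart, liver, lungs and kidneys were examined by HE staining.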

HUVEC = assay: Antimigratory activity against human HUVEC cells assessed as inhibition of cell migration at 0.1 uM measured after 12 to 24 hrs by wound scratch assay; type: functional, cell-based; settings: time 12-24 hrs
In short: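 HUVEC monolayers were scratched and treated, with wound closure imaged at 0, 12 and 24 h. Migration was quantified as a migration ratio relative to 0 h.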

[4] = Toxicity in nude mouse xenografted with human MDA-MB-231 cells assessed as decrease of red blood cells at 10 mg/kg, po measured after 26 days; type: organism-based; settings: in vivo, 624 h, time 26 day
In short: (§3)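 Female athymic nude mice (5–6 weeks) bore MDA-MB-231 xenografts and were randomized (n = 6) at a mean tumor volume of about 100 mm³. They received 10 mg/kg orally, with vehicle and carboplatin (10 mg/kg) groups. On the final day of administration, a routine blood examination counted white blood cells, red blood cells and platelets, compared against vehicle.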

[5] = Toxicity in nude mouse xenografted with human MDA-MB-231 cells assessed as decrease of white blood cells at 10 mg/kg, po measured after 26 days; type: organism-based; settings: in vivo, 624 h, time 26 day; in short: as §3
[6] = Toxicity in nude mouse xenografted with human MDA-MB-231 cells assessed as damage to liver at 10 mg/kg, po measured after 26 days by Hand E staining method; type: organism-based; settings: in vivo, 624 h, time 26 day; in short: as §2
[7] = Toxicity in nude mouse xenografted with human MDA-MB-231 cells assessed as damage to lungs at 10 mg/kg, po measured after 26 days by Hand E staining method; type: organism-based; settings: in vivo, 624 h, time 26 day; in short: as §2
[8] = Toxicity in nude mouse xenografted with human MDA-MB-231 cells assessed as damage to heart at 10 mg/kg, po measured after 26 days by Hand E staining method; type: organism-based; settings: in vivo, 624 h, time 26 day; in short: as §2
[9] = Toxicity in nude mouse xenografted with human MDA-MB-231 cells assessed as decrease of platelets at 10 mg/kg, po measured after 26 days; type: organism-based; settings: in vivo, 624 h, time 26 day; in short: as §3
[10] = Cytotoxicity against human mesenchymal bone marrow stem cells measured after 48 hrs by MTT assay; type: toxicity, cell-based
[11] = Toxicity in nude mouse xenografted with human MDA-MB-231 cells assessed as decrease of body weight at 10 mg/kg, po measured after 26 days; type: organism-based; settings: in vivo, 624 h, time 26 day
In short: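 Female athymic nude mice, 5−6 weeks old, carrying MDA-MB-231 xenografts; randomized at about 100 mm³ tumor volume, n = 6 per group. Groups were vehicle, carboplatin 10 mg/kg, celastrol 10 mg/kg and test compound 10 mg/kg oral. Body weight tracked from day 16 to day 26; blood counts taken on the last day.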

SMILES | IC50 [1] [nM] | IC50 (KB) [nM] | inhibition [2] [%] | IC50 (MCF7) [nM] | IC50 (MDA-MB-231) [nM] | IC50 (A549) [nM] | other results
CC1=C(O)C(=O)C=C2C1=CC=C1[C@@]2(C)CC[C@@]2(C)[C@@H]3C[C@](C)(C(=O)OCc4ccccc4C)CC[C@]3(C)CC[C@]12C | 10000 | – | – | – | – | – | –
CC1=C(O)C(=O)C=C2C1=CC=C1[C@@]2(C)CC[C@@]2(C)[C@@H]3C[C@](C)(C(=O)OCC4CCCCC4)CC[C@]3(C)CC[C@]12C | 2900 | – | – | – | – | – | –
CC1=C(O)C(=O)C=C2C1=CC=C1[C@@]2(C)CC[C@@]2(C)[C@@H]3C[C@](C)(C(=O)OCCCl)CC[C@]3(C)CC[C@]12C | – | 1900 | 87 | 1800 | 800 | 6300 | –
CC1=C(O)C(=O)C=C2C1=CC=C1[C@@]2(C)CC[C@@]2(C)[C@@H]3C[C@](C)(C(=O)O)CC[C@]3(C)CC[C@]12C [CELASTROL] | – | 1700 | 82.3 | 1200 | 900 | 1800 | Activity [3]: Toxic; Activity (HUVEC): inactive; Activity [4]: Toxic; Activity [5]: Toxic; Activity [6]: Toxic; Activity [7]: Toxic; Activity [8]: Toxic; Activity [9]: Toxic; IC50 at 48 h [10]: 700 nM
C#CCOC(=O)[C@]1(C)CC[C@]2(C)CC[C@]3(C)C4=CC=C5C(=CC(=O)C(O)=C5C)[C@]4(C)CC[C@@]3(C)[C@@H]2C1 | 1700 | – | – | – | – | – | –
C=CCOC(=O)[C@]1(C)CC[C@]2(C)CC[C@]3(C)C4=CC=C5C(=CC(=O)C(O)=C5C)[C@]4(C)CC[C@@]3(C)[C@@H]2C1 | – | 300 | 89.9 | 400 | 800 | 800 | –
CCOC(=O)[C@]1(C)CC[C@]2(C)CC[C@]3(C)C4=CC=C5C(=CC(=O)C(O)=C5C)[C@]4(C)CC[C@@]3(C)[C@@H]2C1 | – | 1000 | 85.7 | 1000 | 700 | 1700 | –
CC1=C(O)C(=O)C=C2C1=CC=C1[C@@]2(C)CC[C@@]2(C)[C@@H]3C[C@](C)(C(=O)OCCBr)CC[C@]3(C)CC[C@]12C | – | 1000 | 86.3 | 1100 | 100 | 1600 | –
CC1=C(O)C(=O)C=C2C1=CC=C1[C@@]2(C)CC[C@@]2(C)[C@@H]3C[C@](C)(C(=O)OCc4cccc(C)c4)CC[C@]3(C)CC[C@]12C | 6200 | – | – | – | – | – | –
CC1=C(O)C(=O)C=C2C1=CC=C1[C@@]2(C)CC[C@@]2(C)[C@@H]3C[C@](C)(C(=O)OCc4ccccc4)CC[C@]3(C)CC[C@]12C | 2400 | 600 | 90.1 | 700 | 400 | 1300 | IC50 at 48 h [10]: 1000 nM
COCCCOC(=O)[C@]1(C)CC[C@]2(C)CC[C@]3(C)C4=CC=C5C(=CC(=O)C(O)=C5C)[C@]4(C)CC[C@@]3(C)[C@@H]2C1 | – | 600 | 88.8 | 600 | 400 | 1000 | –
CCCOC(=O)[C@]1(C)CC[C@]2(C)CC[C@]3(C)C4=CC=C5C(=CC(=O)C(O)=C5C)[C@]4(C)CC[C@@]3(C)[C@@H]2C1 | – | 600 | 87.4 | 500 | 800 | 1100 | –
CC1=C(O)C(=O)C=C2C1=CC=C1[C@@]2(C)CC[C@@]2(C)[C@@H]3C[C@](C)(C(=O)OCCC(C)C)CC[C@]3(C)CC[C@]12C | – | 1900 | 87.8 | 2000 | 1100 | 4200 | –
COCCOC(=O)[C@]1(C)CC[C@]2(C)CC[C@]3(C)C4=CC=C5C(=CC(=O)C(O)=C5C)[C@]4(C)CC[C@@]3(C)[C@@H]2C1 | 6700 | – | – | – | – | – | –
C#CCOC(=O)[C@]1(C)CC[C@]2(C)CC[C@]3(C)C4=CC=C5C(=CC(=O)C(OC(=O)N6CCC(N7CCCCC7)CC6)=C5C)[C@]4(C)CC[C@@]3(C)[C@@H]2C1 | – | – | – | – | 200 | – | Activity [3]: Non-Toxic; Activity [4]: Non-Toxic; Activity [11]: Toxic; Activity [5]: Non-Toxic; Activity [6]: Non-Toxic; Activity [7]: Non-Toxic; Activity [8]: Non-Toxic; Activity [9]: Non-Toxic; IC50 at 48 h [10]: 2800 nM
CCCCOC(=O)[C@]1(C)CC[C@]2(C)CC[C@]3(C)C4=CC=C5C(=CC(=O)C(O)=C5C)[C@]4(C)CC[C@@]3(C)[C@@H]2C1 | – | 600 | 86 | 600 | 900 | 1300 | –
COC(=O)[C@]1(C)CC[C@]2(C)CC[C@]3(C)C4=CC=C5C(=CC(=O)C(O)=C5C)[C@]4(C)CC[C@@]3(C)[C@@H]2C1 [PRISTIMERIN] | – | 900 | 83.1 | 900 | 800 | 1100 | –
